# Most compounds without a hit are left out; they make up all but 5.6% or so of the library.
# aDG glyco up – activators of alpha-DG glycosylation, primary screen, uHTS, Pro5-aDG cells, AlphaScreen; alpha-DG glycosylation AlphaScreen (IIH6); 0% Pro5, 100% B10-LARGE cell signal; activation, % at 10 µM; 0.22% of 360,000 active;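 active means activation of at least 8% versus controls, or a plate z-score of at least 8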;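 further: Pro5 are CHO cells carrying HIG-tagged alpha-DG that lacks glycosylation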
# GRIN3A LBD mod – binders of NR3A ligand-binding domain, primary screen, biophysical, differential scanning fluorimetry, uHTS; NR3A LBD differential scanning fluorimetry, Tm shift; 0% = protein alone, 100% = glycine-bound protein; 2.5% of 340,000 active; AID 1259313, 2017; Glutamate receptor ionotropic, NMDA 3A (GRIN3A) ligand-binding domain; Tm shift relative to glycine control, % at 25 µM;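 active means melting temperature shift of at least 10% of the positive control shift, at one fixed dose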
# CHOP UPR activ – activators of apoptotic CHOP UPR arm, primary screen, cell-based, CHO-CHOP luciferase reporter, luminescence, uHTS; UPR activation; percent of tunicamycin response over DMSO baseline; activation, % at 10 µM; 0.34% of 330,000 active; AID 449763, 2010;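 active means at 10 µM dose, activation of 40% or more, normalized to positive control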;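 further: 100% = tunicamycin at 10 µg/mL and 0% = DMSO alone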
#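 System: CHO-CHOP luciferase reporter cell line | Buffer or medium: F12 medium containing 10% fetal bovine serum | Doses: One dose, 10 µM in 0.5% DMSO | Times: 6 h compound exposure at 37 °C after overnight seeding | Signal: Luciferase luminescence | Read-out: % activation vs tunicamycin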
# CHOP inh – inhibitors of CHOP promoter induction, primary screen, cell-based, unfolded protein response, luciferase reporter; 3.8% of 220,000 active; inhibition, % at 10 µM; CHO-K1 CHOP-promoter luciferase, tunicamycin-induced, 15-18 h;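 active means compounds that reduced the stress-induced luciferase reporter signal by more than about 70% of percent inhibition, limit read from the data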;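 further: 0% = tunicamycin plus vehicle and 100% = wells without tunicamycin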
# UPR XBP1 act – activators of adaptive XBP1 UPR arm, primary screen, cell-based, CHO-XBP1 luciferase reporter, luminescence, uHTS; IRE1-XBP1 UPR activation; percent of tunicamycin response, DMSO as zero; activation, % at 20 µM; 0.33% of 330,000 active; AID 463104, 2010;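 active means versus positive control, 20 µM dose yields 30% or more activation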;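 further: 100% = tunicamycin at 10 µg/mL and 0% = DMSO only wells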
#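 Material: CHO-XBP1 cells stably carrying IRE1-XBP1-driven luciferase reporter / Amount: 1000 cells per well / Compound: 20 µM, 1% DMSO / Times: 6 h treatment, 37 °C / Detection: luciferase luminescence / Measure: % activation of reporter signal versus tunicamycin and DMSO controls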
# MPTP inh – mitochondrial permeability transition pore inhibitors, primary screen, biochemical, isolated mouse mitochondria, absorbance; inhibition, % at 10 µM; AID 602449, 2012; Ca2+ swelling absorbance, 30 min; 1.4% of 360,000 active;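 active means inhibition of 50% or more, scaled per plate between neutral and stimulator controls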;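 further: 0% = DMSO wells given calcium and 100% = 1 mM EGTA wells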
# MPTP counter – fluorescence retest of MPTP screen hits in isolated mitochondria, single concentration | shares compounds with MPTP inh | membrane potential, Rhodamine 123 fluorescence | inhibition, % at 10 µM | 78% of 5,000 active | AID 624504, 2012; in the data active means inhibition above about 22%;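 further: 0% = DMSO vehicle and 100% = positive control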
# MPTP swell DR – mitochondrial permeability transition pore inhibitors, dose response, biochemical, absorbance, uHTS hits. AID 651561, 2012. 58% of 780 active. shares compounds with MPTP inh. IC50, µM. isolated mitochondria swelling; in the data active means IC50 below about 20 µM
# MPTP cs DR – fluorescent counter-screen in isolated mitochondria, dose response, counter-screen for MPTP inhibitor project, biochemical, fluorescence, uHTS hits. isolated mitochondria counterscreen, fluorescence read-out. shares compounds with MPTP inh. 49% of 780 active. IC50, µM; in the data active means IC50 below about 80 µM
# Active calls of the source: *; i = inactive; x = no result shown.
SMILES,aDG glyco up,GRIN3A LBD mod,CHOP UPR activ,CHOP inh,UPR XBP1 act,MPTP inh,MPTP counter,others
CCC(=O)c1ccc(N2CCN(C(=O)c3ccc(F)cc3)CC2)c(F)c1,1.0,-1.5,-0.6,0.6,-1.1,1.2,x,
CSCCCc1cn([C@@H](CO)C(=O)NCCCCCCCCCCC(=O)N2CCNCC2)nn1,0.1,-2.6,-0.1,x,-2.3,-1.1,x,
CC(=O)N[C@@H](CC(=O)O)C(=O)O,-0.1,-0.8,-1.5,x,-5.7,-1.5,x,
CCCCCCCCN1C(=O)[C@H](CC(=O)N2CCSCC2)C[C@@]2(C(=O)OCC)CCCC=C12,0.6,x,x,x,x,-2.0,x,
O=C(NCc1ccon1)C1CCC(=O)N(CCc2ccc(Cl)cc2)C1 (stereo unspecified),0.6,0.2,0.5,x,-6.6,-0.6,x,
CCCCN1C(=N)N([C@@H](CCC)CN2CCC[C@H]2CN2C(N)=NC[C@@H]2Cc2ccccc2)C[C@H]1[C@H](C)CC,-0.1,-2.1,0.3,x,-0.5,80.8*,-6.4,
O=C(NCCc1ccc(O)c(Br)c1)c1ccc(Br)o1,-0.3,x,x,x,x,-0.5,x,
O=C(c1ccc(Cn2cc([N+](=O)[O-])cn2)o1)N1CCCCCC1,-0.1,0.9,0.4,x,-3.8,1.5,x,
Cc1cc2nc3ccc(=[N+](C)C)cc-3sc2cc1N,36.5*,-0.1,x,35.6,x,62.9*,36.6*,
O=C(O)c1ccccc1NS(=O)(=O)c1ccc(NNC(=S)Nc2ccc(OC(F)F)cc2)c([N+](=O)[O-])c1,-0.4,6.3,x,9.7,x,-2.0,x,
Cc1ccc(-c2cc(C(=O)Nc3cc(C)ccc3C)[nH]n2)c(O)c1,0.3,-10.0,2.6,-39.2,-0.2,3.4,x,
COc1ccc(CNS(=O)(=O)NCc2ccc(C)cc2)cc1,-0.4,1.7,-2.2,21.0,-0.4,0.0,x,
COc1ccc(NS(=O)(=O)c2ccc(O)c(NC(=O)c3ccc(S(=O)(=O)N4CCCCCC4)cc3)c2)cc1,-0.4,16.1*,-1.2,27.1,-1.2,65.9*,48.5*,
C[C@H]1c2cccc(O)c2C(O)=C2C(=O)[C@]3(O)C(O)=C(C(N)=O)C(=O)[C@@H](N(C)C)C3[C@@H](O)C21 (stereo partly specified),0.2,3.1,1.0,x,-5.4,86.3*,3.9,
NS(=O)(=O)c1cccc(NC(=O)Nc2ccc(Cl)cc2)c1,0.0,35.8*,5.6,12.1,-1.1,89.0*,85.8*,
Cc1ccccc1OCCNC(=O)CSc1ccc(C(F)(F)F)cc1[N+](=O)[O-],0.1,-5.8,-0.3,51.9,-2.4,93.1*,73.4*,
COCCNC(=O)C(=O)NCC1OCCN1S(=O)(=O)c1ccc2c(c1)OCCO2 (stereo unspecified),-0.2,0.7,3.1,1.5,0.5,-0.1,x,
Cn1cc(CNCc2ccc(OC(F)(F)F)cc2)c(-c2ccc3c(c2)OCCO3)n1,1.1,-0.9,4.2,61.0,2.2,101.6*,96.3*,
CC(C)(C)c1ccc(C(=O)c2c[nH]c(C(=O)NCC3CCCO3)c2)cc1 (stereo unspecified),1.0,-5.6,1.8,24.2,-3.3,70.0*,12.4,MPTP swell DR=i;MPTP cs DR=27.4*
C=CC[n+]1c(-c2ccc(OC)cc2)csc1NNC(=O)Nc1ccccc1,2.1,-1.5,1.8,52.1,-3.5,71.2*,59.2*,
O=C(CN1C(=O)S/C(=C\c2ccccn2)C1=O)Nc1ccccc1,0.2,-0.4,2.3,x,-5.1,0.0,x,
COc1cccc(C(=O)OCC(=O)c2c[nH]c3ccccc23)c1O,0.0,-6.6,-0.1,-10.6,0.3,-0.5,x,
O=C(Cc1ccc(Cl)cc1)Nc1ccncc1,0.8,-1.6,0.8,52.9,-1.1,57.6*,15.5,MPTP swell DR=i;MPTP cs DR=41.3*
O=C(COC(=O)COc1ccccc1)Nc1ncc([N+](=O)[O-])s1,0.1,1.2,0.6,x,-2.1,-2.0,x,
O=C(O)C1CCCCC1C(=O)N1CC=C(c2ccccc2)CC1 (stereo unspecified),-0.2,-0.2,-6.8,43.5,-8.4,73.9*,10.9,MPTP swell DR=>100;MPTP cs DR=>80
SMILES,aDG glyco up,GRIN3A LBD mod,CHOP UPR activ,CHOP inh,UPR XBP1 act,MPTP inh,MPTP counter,others
O=C(NCCC(=O)N(Cc1ccco1)Cc1cccs1)c1ccc([N+](=O)[O-])cc1,0.4,-1.9,-0.1,x,-1.9,0.0,x,
Cc1noc(C)c1C(=O)N1CCC(C(=O)c2ccc(F)cc2F)CC1,-0.1,1.9,1.9,14.3,0.3,1.7,x,
Cc1ccc(C2(CCNC(C)c3cccs3)CCOC(C(C)C)C2)cc1 (stereo unspecified),0.1,2.1,x,51.6,x,90.8*,-14.2,MPTP swell DR=12.3*;MPTP cs DR=59.3*
Cn1nc(C(F)(F)F)c(-c2ccc(Br)cc2)c1NC(=O)Nc1ccc(F)cc1F,0.0,9.4,1.2,76.8*,-2.6,76.5*,84.2*,
CCOC(=O)C1(C)CCCN(C(=O)c2ccc(OC)c(OC)c2)C1 (stereo unspecified),-0.3,x,x,x,x,-1.5,x,
Cc1nn(CC(=O)Nc2sc3c(c2C#N)CCC(C(C)(C)C)C3)c(C)c1[N+](=O)[O-] (stereo unspecified),-0.2,14.3*,-1.5,88.7*,0.1,81.0*,32.3*,
CC(NCC(O)COc1ccc(Br)cc1)c1ccccc1 (stereo unspecified),0.1,1.2,0.7,x,-1.2,80.7*,-7.8,MPTP swell DR=5.55*;MPTP cs DR=>80
N#Cc1c(NC(=S)NC(=O)c2ccccc2)sc2c1CCCC2,-0.1,12.2*,3.5,36.5,2.3,86.4*,14.7,MPTP swell DR=i;MPTP cs DR=6.72*
COc1ccc2c(c1)c1ncn(CCN3CCCCC3)c(=O)c1n2C,0.2,0.1,-2.7,42.9,-2.3,-1.9,x,
Cc1cc(C(=O)Nc2ccncc2)ccc1[N+](=O)[O-],0.0,-1.8,4.4,x,-1.5,-0.7,x,
CC(CC(=O)Nc1ccc(Cl)c(S(=O)(=O)N2CCOCC2)c1)c1ccccc1 (stereo unspecified),1.6,-1.6,1.2,x,-0.9,9.8,x,
CCCCCCN1CCN(C2CN(Cc3ccc(F)cc3)S(=O)(=O)C2)CC1 (stereo unspecified),-0.1,x,x,x,x,1.8,x,
C=CCc1cccc(/C=N/NC(=O)C(C)Nc2cccc(C)c2)c1O (stereo unspecified),-0.2,-12.8,-3.5,91.1*,-2.2,73.0*,61.2*,

# Screens from PubChem.
